Measurements collected from several papers.
Lines come from different studies, so protocols differ.
Target: Serine/threonine-protein kinase PLK1 (PLK1, Homo sapiens, UniProt P53350)

Cn1nc(C(=O)NCc2ccc(C(=O)O)cc2)cc1-c1ccc2[nH]ccc2c1
remaining binding (cell-free assay; competition with immobilised ligand; 0.1 µM): 95%

CCN1CCN(Cc2ccc(NC(=O)c3ccc(C)c(Oc4ccnc5[nH]ccc45)c3)cc2C(F)(F)F)CC1
inhibition (target engagement in cells; inhibitor; chemoproteomics; Huh-7; 10 µM): -35%

CNCc1ccccc1-c1csc([C@H](C)Nc2nc(C)nc3cc(OC)c(OC)cc23)c1
remaining binding (cell-free assay; competition with immobilised ligand; 1 µM): 85%

COc1cc(Nc2cnc(C#N)c(O[C@H](C)CN(C)C)n2)ncc1-c1cnn(C)c1
remaining activity (enzyme activity; inhibitor; radiometric; 10 µM): 104%

Nc1nc(Nc2ccccc2)sc1C(=O)c1c(F)cccc1F
remaining activity (enzyme activity; inhibitor; 10 µM): 86%

O=C(O)[C@@H]1[C@@H](Cn2nnc3ccccc3c2=O)CC[C@H]1C(=O)c1ccc(OCCC2CCOCC2)cc1
remaining binding (cell-free assay; competition with immobilised ligand; 1 µM): 80%

O=C(CSc1nc2nccnc2c(=O)n1CCc1ccccc1)Nc1nccs1
inhibition (enzyme activity; inhibitor; 10 µM): 8%

CN(C)C1CCN(CC#Cc2nn(C3CCCC3)c3nc(NCc4ccccc4)ncc23)C1 (centres unmarked)
inhibition (enzyme activity; inhibitor; FRET; 0.1 µM): -1%

Cc1ccc(C(=O)Nc2ccc(CN3CCN(C)CC3)c(C(F)(F)F)c2)cc1C#Cc1cnc2cccnn12
remaining activity (enzyme activity; inhibitor; 23.5 nM): 96%

CN(c1ncccc1CNc1nc(Nc2ccc3c(c2)CC(=O)N3)ncc1C(F)(F)F)S(C)(=O)=O
inhibition (enzyme activity; inhibitor; 1 µM): 22.1%

O=C(NC[C@@H]1[C@H]2CN(C(=O)OCc3cc(C(F)(F)F)cc(C(F)(F)F)c3)C[C@@H]12)c1ccc2[nH]nnc2c1
remaining binding (cell-free assay; competition with immobilised ligand; 1 µM): 100%

N#CCCc1ccc2c(c1)-c1[nH]c3ccc([N+](=O)[O-])cc3c1CC(=O)N2
remaining signal (cell-free assay; 0.5 µM): 101%

Cc1cnc(NC2CCOCC2)nc1-n1cnc(C(=O)NC(CN)c2cc(F)cc(Cl)c2)c1 (centres unmarked)
remaining activity (enzyme activity; inhibitor; radiometric; 1 µM): 103%

CCN(CC)CCNC(=O)c1c(C)[nH]c(/C=C2\C(=O)Nc3ccc(F)cc32)c1C
remaining activity (enzyme activity; inhibitor; 1 µM): 110%

CCCOc1ccc(OC)c(F)c1C(=O)c1ccc(C(=O)N[C@@H]2CNC[C@H]2NC(=O)c2ccc3[nH]ncc3c2)cc1
remaining activity (enzyme activity; inhibitor; 10 µM): 105%

Cc1ccc(C(=O)NCc2ccsc2)cc1C#Cc1cn(C(C)C)c2ncnc(N)c12
activity vs control (enzyme activity; inhibitor; 1 µM): 105%

O=C1NC(=O)c2cc(Nc3ccc(F)cc3)c(Nc3ccc(F)cc3)cc21
remaining signal (cell-free assay; 0.5 µM): 99.9%

FC(F)c1nc2ccccc2n1-c1nc(N2CCOCC2)nc(N2CCOCC2)n1
remaining activity (enzyme activity; inhibitor; 10 µM): 75%

CC(C)(C)C(=O)c1sc(NC2CCCCC2)nc1N
remaining activity (enzyme activity; inhibitor; 10 µM): 93%

O=C1Nc2ccc(Cl)cc2C1=Cc1cc(Cl)c(O)c(Cl)c1
remaining signal (cell-free assay; 0.5 µM): 99.8%

Cc1[nH]c(/C=C2\C(=O)Nc3ccc(F)cc32)c(C)c1C(=O)N[C@H]1CCN(C(=O)N(C)C)C1
remaining activity (enzyme activity; inhibitor; 1 µM): 122%

COc1cc2ncnc(Nc3ccc(Oc4ccccc4)cc3C)c2cc1OC
inhibition (enzyme activity; inhibitor; 1 µM): 3%

O=C(Nc1cnn(-c2csc(C(=O)NC3COC3)c2)c1)Nc1c(F)cccc1Cl
remaining activity (enzyme activity; inhibitor; 5 µM): 95.5%

CN(c1ccnc(CNc2nc(Nc3ccc4c(c3)CC(=O)N4)ncc2C(F)(F)F)n1)S(C)(=O)=O
remaining binding (cell-free assay; competition with immobilised ligand; 1 µM): 7.6%

C=CC(=O)Nc1cc(Nc2nccc(Nc3cc(Cl)c(F)cc3C(C)(C)O)n2)c(OC)cc1N1CC[C@@H](N(C)C)C1
inhibition (enzyme activity; inhibitor; 1 µM): 11%

Cn1cc(Cl)c2c(Oc3c(F)cc(Nc4cc(Cl)nc(N)n4)cc3F)ccnc21
remaining binding (cell-free assay; competition with immobilised ligand; 0.1 µM): 83%

O=c1cc(N2CCOCC2)oc2c(-c3ccccc3)cccc12
remaining signal (cell-free assay; 0.5 µM): 67.1%

O=C(Nc1ccc(Oc2ccc(F)cc2)cc1)N1CCc2ncccc2[C@H]1c1ccc(F)cc1
remaining binding (cell-free assay; competition with immobilised ligand; 1 µM): 78%

CC/C(=N\NC(=O)NCc1cccc(O)c1)c1ccc(O)c(C)c1O
inhibition (enzyme activity; inhibitor; 0.1 µM): -2.6%

Oc1cccc(-c2nc(N3CCOCC3)c3oc4ncccc4c3n2)c1
remaining activity (enzyme activity; inhibitor; 10 µM): 93%

Cc1nc(C2CCN(C(=O)c3ccc(OC(F)(F)F)cc3N)CC2)c2ncc(N3CCN(C)CC3)cc2n1
remaining binding (cell-free assay; competition with immobilised ligand; 1 µM): 79%

FC(F)(F)Oc1cccc(-c2cnc3ccc(-c4ccncc4)nn23)c1
activity vs control (enzyme activity; inhibitor; radiometric; 1 µM): 93%
